High-throughput results: PubChem BioAssay, Broad Institute
A1 apoptosis 2 = compounds inhibiting A1, read as caspase activation; caspase activation, % (test concentration not listed); 24,000 tested, under 10 active; MEF A1-2A-BIM cells, caspase-Glo luminescence, 3 h; percent of clofoctol response, DMSO zero; AID 2465; in the data active means caspase activation above about 5.9%; inconclusive means no clear call, values can overlap the other calls; inactive means below about 2.2%
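System: mouse embryonic fibroblasts co-expressing A1 and BIM (A1-2A-BIM), primed for A1 dependence; amount: 2500 cells/well; doses: 50 nL pinned compound; schedule: cells settled overnight, compound exposure 3 h at 37 °C, 5% CO2; detection: Caspase-Glo 3/7 luminescence, 1 h at room temperature; read-out: Caspase-3/7 activation, seen as rise in luminescence signal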
T cruzi intra = blocks T. cruzi growth inside host cells; intracellular Trypanosoma cruzi in host cells, plate reader; activity score (inhibition), % at 5.01 µM; hit rate 4.9% among 22,000; in the data active means activity score above about 55%; inconclusive means no clear call, values can overlap the other calls;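 further: parasites and compound incubated about four days before reading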
INS-1E rescue = INS-1E beta cell protection from cytokine death; protection from cytokine-induced ATP loss, % at 10 µM; AID 488910; hit rate 0.1% among 20,000; INS-1E cytokine-induced death, ATP luminescence, 48 h; normalised: neutral wells 0, positive control 100;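 active means mean replicate protection from cytokine-induced ATP loss at least 50% and at least 75% of replicates each reaching 50%; inconclusive means meets only one of the two criteria, mean or replicate share; inactive means fails both the mean and replicate share criteria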
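Assay system: INS-1E rat insulinoma cells. Amount: 8000 cells per well. Medium: phenol-red-free RPMI with 5% fetal bovine serum. Reagent: IL-1β, TNF-α and IFN-γ cytokine mix. Doses: one compound concentration, pin transfer. Schedule: 48 h co-treatment, 10 min post-lysis read. Detection: CellTiter-Glo luminescence measuring cellular ATP.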
Each line names hits and unclear results; the compound was inactive in the other large screens. The full list was thinned out, with hits kept by preference.

C[C@H](CO)N1C[C@H](C)[C@H](CN(C)Cc2ccccc2)Oc2ccc(N(C)C)cc2CC1=O	none
C[C@@H]1CN([C@H](C)CO)C(=O)c2cc(NC(=O)C3CCCCC3)ccc2O[C@@H](C)CCCCO[C@H]1CN(C)Cc1ccc(Cl)c(Cl)c1	none (no result: T cruzi intra, INS-1E rescue)
C[C@@H]1CN([C@H](C)CO)C(=O)c2cc(NC(=O)CCC(F)(F)F)ccc2O[C@H]1CN(C)S(C)(=O)=O	none (no result: A1 apoptosis 2)
CC(C)NC(=O)Nc1ccc2c(c1)C(=O)N([C@@H](C)CO)C[C@H](C)[C@@H](CN(C)C(=O)NC1CCCCC1)OCCCC[C@H](C)O2	none (no result: T cruzi intra, INS-1E rescue)
C[C@@H]1CN([C@@H](C)CO)C(=O)c2cccc(NC(=O)Nc3ccc4c(c3)OCO4)c2O[C@@H]1CN(C)CC1CCCCC1	none (no result: A1 apoptosis 2)
Cc1noc(C)c1S(=O)(=O)Nc1ccc2c(c1)C(=O)N([C@H](C)CO)C[C@H](C)[C@@H](CN(C)C(=O)Nc1ccc(C(F)(F)F)cc1)O2	none (no result: A1 apoptosis 2)
O=C1O[C@H](c2ccccc2)[C@H](c2ccccc2)N2[C@H]1[C@@H](C(=O)O)[C@]1(C(=O)Nc3ccc(C#CCCO)cc31)[C@H]2c1ccc(O)cc1	none (no result: T cruzi intra, INS-1E rescue)
COc1ccc(S(=O)(=O)Nc2ccc3c(c2)CC(=O)N([C@H](C)CO)C[C@@H](C)[C@H](CN(C)S(=O)(=O)c2ccc(Cl)cc2)O3)cc1	none (no result: A1 apoptosis 2)
COc1ccc(NC(=O)Nc2ccc3c(c2)CC(=O)N([C@@H](C)CO)C[C@@H](C)[C@H](CN(C)Cc2ccc(C(F)(F)F)cc2)O3)cc1	none (no result: T cruzi intra, INS-1E rescue)
CC(C)NC(=O)N(C)C[C@@H]1Oc2ccc(NC(=O)c3ccncc3)cc2C(=O)N([C@@H](C)CO)C[C@@H]1C	none (no result: A1 apoptosis 2)
C[C@H](CO)N1C[C@H](C)[C@@H](CN(C)Cc2ccc(-c3ccccc3)cc2)Oc2ccc(NC(=O)Nc3ccc(C(F)(F)F)cc3)cc2C1=O	none (no result: A1 apoptosis 2)
C[C@H]1CN([C@@H](C)CO)C(=O)c2cccc(NC(=O)c3nc4ccccc4s3)c2O[C@H]1CN(C)C(=O)Nc1ccc(C(F)(F)F)cc1	T cruzi intra 78.6
C[C@@H]1CN([C@H](C)CO)C(=O)c2cccc(NS(=O)(=O)c3ccccc3)c2O[C@@H]1CN(C)C	none
C[C@@H]1CN([C@@H](C)CO)C(=O)c2cccc(NC(=O)Nc3ccc(C(F)(F)F)cc3)c2O[C@H]1CN(C)Cc1ccc(C(=O)Nc2ccccc2N)cc1	T cruzi intra inconclusive
COc1ccc(CN(C)C[C@@H]2OCCCC[C@H](C)Oc3ccc(NC(=O)Nc4c(C)noc4C)cc3C(=O)N([C@H](C)CO)C[C@@H]2C)cc1	none (no result: T cruzi intra, INS-1E rescue)
C[C@H](CO)N1C[C@H](C)[C@H](CN(C)CC2CCCCC2)Oc2c(NC(=O)c3ccncc3)cccc2C1=O	none (no result: A1 apoptosis 2)
C[C@@H]1CN([C@@H](C)CO)C(=O)Cc2cc(NC(=O)Nc3ccc(C(F)(F)F)cc3)ccc2O[C@@H]1CN(C)Cc1ccc(Cl)c(Cl)c1	T cruzi intra 56.5 (no result: A1 apoptosis 2)
C[C@H]1CN([C@@H](C)CO)C(=O)Cc2cc(NC(=O)Nc3ccc4c(c3)OCO4)ccc2O[C@H]1CN(C)Cc1ccc(Cl)c(Cl)c1	T cruzi intra 63.3 (no result: A1 apoptosis 2)
C[C@@H]1CN([C@H](C)CO)C(=O)c2cccc(NC(=O)NC3CCCCC3)c2O[C@@H]1CN(C)Cc1ccc(-c2ccccc2)cc1	T cruzi intra 70 (no result: A1 apoptosis 2)
C[C@@H]1CCCCO[C@H](CN(C)C(=O)Nc2ccc(C(F)(F)F)cc2)[C@@H](C)CN([C@H](C)CO)C(=O)c2cc(NC(=O)Nc3cccc4ccccc34)ccc2O1	T cruzi intra 67
C[C@@H]1CCCCO[C@@H](CN(C)S(=O)(=O)c2cn(C)cn2)[C@@H](C)CN([C@H](C)CO)C(=O)c2cc(NC(=O)Cc3ccccc3)ccc2O1	none (no result: A1 apoptosis 2)
C[C@H]1CN([C@@H](C)CO)C(=O)Cc2cc(NC(=O)C3CCCCC3)ccc2O[C@@H]1CN(C)C(=O)Nc1ccc2c(c1)OCO2	none
C[C@H]1CN([C@@H](C)CO)C(=O)c2cccc(NC(=O)c3nc4ccccc4s3)c2O[C@@H]1CN(C)C(=O)Nc1ccc(C(F)(F)F)cc1	T cruzi intra 74.5 (no result: A1 apoptosis 2)
C[C@@H]1CN([C@@H](C)CO)C(=O)c2cccc(NS(=O)(=O)c3ccc(Cl)cc3)c2O[C@@H]1CN(C)Cc1ccc(C(=O)Nc2ccccc2N)cc1	none (no result: A1 apoptosis 2)
C[C@@H]1CN([C@@H](C)CO)C(=O)Cc2cc(NC(=O)Nc3ccccc3)ccc2O[C@@H]1CN(C)Cc1ccc(Cl)c(Cl)c1	T cruzi intra 68.3 (no result: A1 apoptosis 2)
O=C(CCCCC(=O)N/N=C/c1ccc([N+](=O)[O-])s1)NO	none
Cc1noc(C)c1S(=O)(=O)N(C)C[C@H]1Oc2ccc(NS(=O)(=O)c3cccs3)cc2CC(=O)N([C@@H](C)CO)C[C@@H]1C	none
C[C@H](CO)N1C[C@H](C)[C@H](CN(C)S(=O)(=O)c2ccc(Cl)cc2)Oc2ccc(NC(=O)C3CCCCC3)cc2CC1=O	none (no result: A1 apoptosis 2)
Cc1cc(C(=O)Nc2cccc3c2O[C@@H](CN(C)CC2CC2)[C@H](C)CN([C@H](C)CO)C3=O)n(C)n1	none
C[C@@H]1CCCCO[C@@H](CN(C)Cc2ccc(Cl)c(Cl)c2)[C@@H](C)CN([C@H](C)CO)C(=O)c2cc(NC(=O)Nc3ccc4c(c3)OCO4)ccc2O1	T cruzi intra 67.5
COc1ccc(NC(=O)N(C)C[C@@H]2Oc3ncc(-c4cccc(C(F)(F)F)c4)cc3C(=O)N([C@H](C)CO)C[C@@H]2C)cc1	T cruzi intra 59.4 (no result: INS-1E rescue)
Cc1noc(C)c1NC(=O)Nc1ccc2c(c1)C(=O)N([C@@H](C)CO)C[C@@H](C)[C@H](CN(C)Cc1ccc(C(=O)Nc3ccccc3N)cc1)O2	none
Cc1noc(C)c1S(=O)(=O)Nc1ccc2c(c1)CC(=O)N([C@H](C)CO)C[C@H](C)[C@@H](CN(C)Cc1ccc(C(=O)Nc3ccccc3N)cc1)O2	none (no result: T cruzi intra, INS-1E rescue)
C[C@H]1CN([C@@H](C)CO)C(=O)c2cccc(NC(=O)Nc3ccc(C(F)(F)F)cc3)c2O[C@@H]1CN(C)C(=O)Nc1cccc2ccccc12	T cruzi intra 66
C[C@H](CO)N1C[C@H](C)[C@@H](CN(C)Cc2ccc3c(c2)OCO3)Oc2ccc(NC(=O)CCCCCC(=O)Nc3ccccc3N)cc2C1=O	none
Cc1noc(C)c1NC(=O)Nc1cccc2c1O[C@@H](CN(C)S(C)(=O)=O)[C@H](C)CN([C@H](C)CO)C2=O	none (no result: A1 apoptosis 2)
C[C@@H]1CN([C@H](C)CO)C(=O)c2cc(NC(=O)c3ccccc3)ccc2O[C@@H](C)CCCCO[C@H]1CN(C)C(=O)Nc1ccc(C(F)(F)F)cc1	none (no result: T cruzi intra, INS-1E rescue)
CC(C)NC(=O)N(C)C[C@@H]1OCCCC[C@H](C)Oc2ccc(NC(=O)Cc3ccccc3)cc2C(=O)N([C@@H](C)CO)C[C@H]1C	none (no result: T cruzi intra, INS-1E rescue)
C[C@@H]1CCCCO[C@@H](CN(C)Cc2ccc(C(F)(F)F)cc2)[C@@H](C)CN([C@@H](C)CO)C(=O)c2cc(NC(=O)Nc3ccc4c(c3)OCO4)ccc2O1	none (no result: T cruzi intra, INS-1E rescue)
COc1ccc(S(=O)(=O)N(C)C[C@@H]2Oc3ccc(NC(=O)Cc4cn(C)c5ccccc45)cc3C(=O)N([C@H](C)CO)C[C@@H]2C)cc1	none
C[C@H](CO)N1C[C@H](C)[C@H](CN(C)Cc2ccc(C(=O)O)cc2)Oc2ccc(NC(=O)C3CCCCC3)cc2C1=O	none
COc1ccc(S(=O)(=O)N(C)C[C@H]2Oc3ccc(NS(=O)(=O)c4ccc(Cl)cc4)cc3CC(=O)N([C@@H](C)CO)C[C@H]2C)cc1	T cruzi intra 62.3
C[C@@H]1CN([C@@H](C)CO)C(=O)Cc2cc(NC(=O)CCN3CCOCC3)ccc2O[C@@H]1CN(C)S(=O)(=O)c1cccs1	none
C[C@@H]1CN([C@H](C)CO)C(=O)Cc2cc(NC(=O)CCCCCC(=O)Nc3ccccc3N)ccc2O[C@@H]1CN(C)Cc1ccc(-c2ccccc2)cc1	none (no result: A1 apoptosis 2)
